Assay results reported in ChEMBL document CHEMBL1641468, “Synthesis of modified siRNA bearing C-5 polyamine-substituted pyrimidine nucleoside in their 3'-overhang regions and its RNAi activity” (Bioorg Med Chem Lett, 2011).
The source made the active and inactive calls. No cut-off for these calls is given here.

What was measured:
[1] = Chemical stability of the compound in presence of snake venom phosphodiesterase after 30 mins by RP-HPLC analysis; type: physicochemical; conditions: 0.5 h
Procedure, shortened: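 Each oligoribonucleotide (0.8 nmol) incubated with snake venom phosphodiesterase, a 3'-exonuclease (0.01 U), in 200 mM Tris–HCl pH 8.0 with 100 mM MgCl₂ at 37 °C for 5 and 30 min; mixtures analysed by RP-HPLC, remaining full-length RNA expressed as fraction of total RNA from chromatogram peak areas.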

[2] = target: T1, Hepatocyte nuclear factor 4-alpha (Homo sapiens) (UniProt P41235); assay: Inhibition of HNF4alpha mRNA expression in human HepG2 cells after 24 hrs by RT-PCR analysis; type: cell-based; conditions: in the assay text read “after 48 hrs” for “after 24 hrs”
T1 sequence (whole entry): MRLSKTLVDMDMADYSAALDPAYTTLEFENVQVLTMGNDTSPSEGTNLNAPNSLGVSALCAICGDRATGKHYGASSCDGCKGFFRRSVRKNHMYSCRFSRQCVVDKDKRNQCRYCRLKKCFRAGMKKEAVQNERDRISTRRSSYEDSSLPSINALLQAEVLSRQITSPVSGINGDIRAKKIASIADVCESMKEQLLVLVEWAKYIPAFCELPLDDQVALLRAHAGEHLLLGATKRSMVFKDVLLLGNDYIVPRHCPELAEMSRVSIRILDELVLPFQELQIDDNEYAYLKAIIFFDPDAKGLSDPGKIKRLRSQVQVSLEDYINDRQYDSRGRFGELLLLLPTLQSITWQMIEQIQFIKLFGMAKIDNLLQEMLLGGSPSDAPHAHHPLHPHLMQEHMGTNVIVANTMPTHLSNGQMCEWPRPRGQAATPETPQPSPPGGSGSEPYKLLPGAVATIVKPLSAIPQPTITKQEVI
Procedure, shortened: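 HepG2 cells were grown in DMEM with 5% FBS at 37 °C and transfected with siRNA using a transfection reagent. After 24 h at 37 °C, the medium was changed to DMEM with 10% FBS and cells were incubated a further 24 h. Total RNA was reverse-transcribed for real-time PCR (40 cycles). HNF4α mRNA was normalized to GAPDH by ΔΔCt and expressed relative to nonsense control siRNA, using the mean Ct of duplicate PCRs from independent cells.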

[3] = target: T1, Hepatocyte nuclear factor 4-alpha (Homo sapiens); assay: Inhibition of HNF4alpha mRNA expression in human HepG2 cells after 24 hrs by real-time RT-PCR

**Q.** What does the source list for Cc1cn([C@H]2C[C@H](OP(=O)(O)OC[C@H]3O[C@@H](n4cc(CC(=O)NCCN(CCN)CCN)c(=O)[nH]c4=O)C[C@@H]3O)[C@@H](COP(=O)(O)O[C@@H]3[C@H](O)[C@@H](COP(=O)(O)O[C@H]4[C@@H](O)[C@H](n5cnc6c(N)ncnc65)O[C@@H]4COP(=O)(O)O[C@H]4[C@@H](O)[C@H](n5ccc(N)nc5=O)O[C@@H]4COP(=O)(O)O[C@H]4[C@@H](O)[C@H](n5cnc6c(N)ncnc65)O[C@@H]4COP(=O)(O)O[C@@H]4[C@H](O)[C@@H](COP(=O)(O)O[C@@H]5[C@H](O)[C@@H](COP(=O)(O)O[C@H]6[C@@H](O)[C@H](n7ccc(=O)[nH]c7=O)O[C@@H]6COP(=O)(O)O[C@@H]6[C@H](O)[C@@H](COP(=O)(O)O[C@@H]7[C@H](O)[C@@H](COP(=O)(O)O[C@H]8[C@@H](O)[C@H](n9ccc(=O)[nH]c9=O)O[C@@H]8COP(=O)(O)O[C@@H]8[C@H](O)[C@@H](COP(=O)(O)O[C@H]9[C@@H](O)[C@H](n%10ccc(N)nc%10=O)O[C@@H]9COP(=O)(O)O[C@@H]9[C@H](O)[C@@H](COP(=O)(O)O[C@H]%10[C@@H](O)[C@H](n%11ccc(=O)[nH]c%11=O)O[C@@H]%10COP(=O)(O)O[C@@H]%10[C@H](O)[C@@H](COP(=O)(O)O[C@H]%11[C@@H](O)[C@H](n%12cnc%13c(N)ncnc%13%12)O[C@@H]%11COP(=O)(O)O[C@H]%11[C@@H](O)[C@H](n%12ccc(N)nc%12=O)O[C@@H]%11COP(=O)(O)O[C@@H]%11[C@H](O)[C@@H](COP(=O)(O)O[C@H]%12[C@@H](O)[C@H](n%13cnc%14c(=O)[nH]c(N)nc%14%13)O[C@@H]%12COP(=O)(O)O)O[C@H]%11n%11cnc%12c(=O)[nH]c(N)nc%12%11)O[C@H]%10n%10cnc%11c(=O)[nH]c(N)nc%11%10)O[C@H]9n9cnc%10c(=O)[nH]c(N)nc%109)O[C@H]8n8cnc9c(=O)[nH]c(N)nc98)O[C@H]7n7cnc8c(=O)[nH]c(N)nc87)O[C@H]6n6cnc7c(=O)[nH]c(N)nc76)O[C@H]5n5cnc6c(=O)[nH]c(N)nc65)O[C@H]4n4cnc5c(=O)[nH]c(N)nc54)O[C@H]3n3cnc4c(N)ncnc43)O2)c(=O)[nH]c1=O?
**A.** Stability [1]: Stable; Activity [2]: Active; Activity [3]: Active

**Q.** With NCCN(CCN)CCNC(=O)Cc1cn([C@H]2C[C@H](OP(=O)(O)OC[C@H]3O[C@@H](n4cc(CC(=O)NCCN(CCN)CCN)c(=O)[nH]c4=O)C[C@@H]3O)[C@@H](COP(=O)(O)O[C@@H]3[C@H](O)[C@@H](COP(=O)(O)O[C@H]4[C@@H](O)[C@H](n5cnc6c(N)ncnc65)O[C@@H]4COP(=O)(O)O[C@H]4[C@@H](O)[C@H](n5ccc(N)nc5=O)O[C@@H]4COP(=O)(O)O[C@H]4[C@@H](O)[C@H](n5cnc6c(N)ncnc65)O[C@@H]4COP(=O)(O)O[C@@H]4[C@H](O)[C@@H](COP(=O)(O)O[C@@H]5[C@H](O)[C@@H](COP(=O)(O)O[C@H]6[C@@H](O)[C@H](n7ccc(=O)[nH]c7=O)O[C@@H]6COP(=O)(O)O[C@@H]6[C@H](O)[C@@H](COP(=O)(O)O[C@@H]7[C@H](O)[C@@H](COP(=O)(O)O[C@H]8[C@@H](O)[C@H](n9ccc(=O)[nH]c9=O)O[C@@H]8COP(=O)(O)O[C@@H]8[C@H](O)[C@@H](COP(=O)(O)O[C@H]9[C@@H](O)[C@H](n%10ccc(N)nc%10=O)O[C@@H]9COP(=O)(O)O[C@@H]9[C@H](O)[C@@H](COP(=O)(O)O[C@H]%10[C@@H](O)[C@H](n%11ccc(=O)[nH]c%11=O)O[C@@H]%10COP(=O)(O)O[C@@H]%10[C@H](O)[C@@H](COP(=O)(O)O[C@H]%11[C@@H](O)[C@H](n%12cnc%13c(N)ncnc%13%12)O[C@@H]%11COP(=O)(O)O[C@H]%11[C@@H](O)[C@H](n%12ccc(N)nc%12=O)O[C@@H]%11COP(=O)(O)O[C@@H]%11[C@H](O)[C@@H](COP(=O)(O)O[C@H]%12[C@@H](O)[C@H](n%13cnc%14c(=O)[nH]c(N)nc%14%13)O[C@@H]%12COP(=O)(O)O)O[C@H]%11n%11cnc%12c(=O)[nH]c(N)nc%12%11)O[C@H]%10n%10cnc%11c(=O)[nH]c(N)nc%11%10)O[C@H]9n9cnc%10c(=O)[nH]c(N)nc%109)O[C@H]8n8cnc9c(=O)[nH]c(N)nc98)O[C@H]7n7cnc8c(=O)[nH]c(N)nc87)O[C@H]6n6cnc7c(=O)[nH]c(N)nc76)O[C@H]5n5cnc6c(=O)[nH]c(N)nc65)O[C@H]4n4cnc5c(=O)[nH]c(N)nc54)O[C@H]3n3cnc4c(N)ncnc43)O2)c(=O)[nH]c1=O as the molecule, how does the Stability [1] read?
**A.** Stable

**Q.** And the Activity [2]?
**A.** Active

**Q.** And the Activity [3]?
**A.** Active
